Shown are actives, neighbours in structure and some others; about 2.3% of the full set was active somewhere.
SUMO1-SIM PPI – alters human SUMO1 binding to SIM partners; P63165; SUMO1 binding to a labelled peptide, TR-FRET, 1 h; inhibition, % at 20 µM; hit rate 0.33% among 360,000; in the data active means inhibition above about 37%
Target sequence (P63165 whole entry, looked up): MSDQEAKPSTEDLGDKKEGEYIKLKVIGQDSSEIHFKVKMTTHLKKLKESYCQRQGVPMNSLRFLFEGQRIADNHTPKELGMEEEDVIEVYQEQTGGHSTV
STEP inh – inhibitors of human striatal-enriched phosphatase STEP; hit rate 0.25% among 360,000; inhibition, % at 20 µM; P54829; recombinant STEP, OMFP fluorogenic substrate, fluorescence;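 active means inhibition at 20 µM, scaled per plate between control wells, above about 37%, limit read from the data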;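 further: 0% = DMSO with enzyme and substrate and 100% = substrate only without enzyme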
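Material: STEP (striatal-enriched tyrosine phosphatase) enzyme, cell-free | Medium: 50 mM Bis-Tris pH 6.0 with 2.5 mM DTT and 0.005% Tween 20 | Read-out: Percent inhibition scaled to no-enzyme and uninhibited-enzyme controls, plate-pattern corrected | Signal: Fluorescence read at 480 nm ex / 540 nm em | Times: 20 min reaction, room temperature, in the dark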
Rpn11 inh – Rpn11 (human) deubiquitinase inhibition; AID 588493; human 26S proteasome, Ub4-pepOG fluorescence polarization; 20S core pre-blocked with epoxomicin; inhibition, % at 20 µM; hit rate 0.59% among 360,000;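 active means inhibition at 20 µM, scaled to each plate's controls, above about 33%, limit read from the data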
Target sequence (O00487 whole entry, looked up): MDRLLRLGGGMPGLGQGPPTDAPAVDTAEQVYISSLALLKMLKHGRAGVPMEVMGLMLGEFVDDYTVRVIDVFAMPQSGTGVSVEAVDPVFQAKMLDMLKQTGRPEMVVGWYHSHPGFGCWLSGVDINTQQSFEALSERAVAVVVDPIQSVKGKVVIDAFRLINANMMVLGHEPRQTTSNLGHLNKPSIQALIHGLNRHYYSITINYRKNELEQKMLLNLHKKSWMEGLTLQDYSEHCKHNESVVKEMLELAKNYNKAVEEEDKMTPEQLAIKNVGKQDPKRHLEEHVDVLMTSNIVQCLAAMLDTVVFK
DNMT1 inh – inhibitors of human DNMT1; inhibition (reported as % activation of signal), % at 10 µM; P26358; DNMT1 molecular beacon, Hinp1I cleavage, fluorescence; hit rate 0.83% among 360,000; in the data active means inhibition above about 50%
Scp-1 inhibitor – Scp-1 (human) phosphatase inhibition; Q9GZU7; Recombinant Scp1, phosphopeptide, malachite green phosphate absorbance; inhibition, % at 20 µM; hit rate 0.88% among 340,000;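 active means inhibition above about 50% at 20 µM, limit read from the data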;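 further: plate controls were DMSO wells with enzyme for no effect and wells lacking enzyme for full effect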
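Times: enzyme reaction 45 min at room temperature, colour 5 min, stabilisation 30 min. Material: SCP-1 catalytic fragment, aa 76-261. Medium: Acidic Tris acetate buffer with magnesium and detergent. Signal: colorimetric free-phosphate detection, absorbance 630 nm. Read-out basis: % inhibition of SCP-1 phosphate liberation. Reagent: Phosphorylated 17-residue peptide substrate.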
LMPTP block – blocks human LMPTP phosphatase | recombinant LMPTP-A, OMFP fluorogenic substrate, fluorescence intensity | inhibition, % at 20 µM | hit rate 0.22% among 360,000 | AID 651560;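 active means compounds that cut the enzyme signal by at least half of the control window in the single-dose screen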;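 further: plate controls were DMSO wells with enzyme plus substrate for no effect and substrate without enzyme for full effect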
Target sequence (P24666 whole entry, looked up): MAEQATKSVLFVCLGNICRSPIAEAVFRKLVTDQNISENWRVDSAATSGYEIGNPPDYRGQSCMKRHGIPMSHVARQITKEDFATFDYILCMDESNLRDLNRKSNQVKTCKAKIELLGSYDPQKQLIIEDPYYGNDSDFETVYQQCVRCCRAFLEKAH
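Test system: LMPTP-A, protein tyrosine phosphatase of low molecular weight; Input: 0.625 nM enzyme; Incubation: 50 min dark incubation at room temperature; Signal: endpoint fluorescence intensity from OMFP dephosphorylation; Read-out basis: % inhibition versus control wells.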
DNMT1 interf DR – shows spectral interference in the DNMT1 beacon assay; shares compounds with DNMT1 inh; IC50, µM; molecular beacon fluorescence, spectral interference counter-screen; 200 tested, under 10 active; call rule not given here
DNMT1 confirm – DNMT1 inhibition confirmation, single concentration; shares compounds with DNMT1 inh; DNMT1 molecular beacon HinP1I cleavage, fluorescence; inhibition, % at 10 µM; hit rate 8% among 2,300;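 active means average inhibition of at least 30% in the single-concentration confirmation test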
Beacon interf – beacon fluorescence artifact counter-screen; shares compounds with DNMT1 inh; DNMT1 molecular beacon spectral interference counterscreen, fluorescence 485/520; activation (fluorescence interference), % at 10 µM; hit rate 1% among 2,300; AID 602387;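 active means activation of at least 30% at 10 µM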;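 further: DNMT1 catalytic domain with a HinP1I cleavage step and a FAM/dabcyl DNA beacon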
Rpn11 inh conf – confirmation of human proteasome Rpn11 inhibitors | hit rate 29% among 1,900 | purified human 26S proteasome, Ub4-pepOG fluorescence polarization; proteasome pretreated with epoxomicin | inhibition, % at 20 µM | shares compounds with Rpn11 inh | AID 602318
MMP-2 inh – MMP-2 (human) inhibition counter-screen | shares compounds with Rpn11 inh | recombinant MMP-2, FRET peptide cleavage fluorescence | inhibition, % at 20 µM | hit rate 4% among 1,900 | AID 602330;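 further: human MMP-2 activated beforehand with APMA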
Thrombin inh – counter-screen for RPN11 inhibitors: inhibition of bovine thrombin | hit rate 13% among 1,900 | AID 602333 | bovine thrombin cleavage of Ub4-pepOG, fluorescence polarization | shares compounds with Rpn11 inh | inhibition, % at 20 µM;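 active means mean inhibition at least 40% at 20 µM, or signal 3 deviations below plate average, so some actives read negative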;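 further: plate controls were thrombin with DMSO for no effect and buffer wells lacking thrombin for full effect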
* marks the source's active call; other numbers are inactive results; . = no result given. Unless noted, no stated cut-off is given here; in the data, active means inhibition above about 40%; inactive means the rest.

SMILES	SUMO1-SIM PPI	STEP inh	Rpn11 inh	DNMT1 inh	Scp-1 inhibitor	LMPTP block	Rpn11 inh conf	MMP-2 inh	Thrombin inh	others
COC(=O)C1=C(c2cccc(C#N)c2)C[C@@H]2CC[C@H]1N2C(=O)N1CCC(C)CC1	1.2	0.1	3.7	-0.7	-8.2	1.3	.	.	.
O=C(CCc1nc(-c2ccccc2F)no1)N1CCC2(CC1)OCCO2	-2.0	-1.3	1.7	57.9*	-8.5	-1.3	.	.	.	DNMT1 confirm=0.4;Beacon interf=0.0
CC(N)Cc1c[nH]c2ccc(O)cc12 (stereo not given)	-0.5	1.0	5.5	75.5*	-14.5	-1.0	.	.	.	DNMT1 confirm=0.6;Beacon interf=3.2
O=C(NCC1=C(c2cccc3ccccc23)C[C@@H]2CC[C@H]1N2Cc1ccco1)c1ccc([N+](=O)[O-])cc1	-27.3	2.0	-6.7	-7.9	.	-1.7	.	.	.
CCCCOc1ccc(C(C)=O)cc1Cc1c(O)[nH]c(=S)[nH]c1=O	2.5	-2.4	1.5	-5.0	0.8	-2.2	.	.	.
CCc1ccc(N2C(=O)NC(=O)/C(=C\c3cc(C)n(-c4cc(C(=O)O)cc(C(=O)O)c4)c3C)C2=O)cc1	17.6	12.7	-0.7	72.6*	35.9	-1.2	.	.	.	DNMT1 confirm=4.2;Beacon interf=3.4
O=C1NC(=O)N(Cc2ccccc2)C(=O)/C1=C\C=C\c1ccco1	15.0	4.1	50.4*	45.1	-0.8	2.6	28.5	11.2	20.6
CC(=O)O[C@H]1C[C@@H]2OC3C=C(C)CCC3(C)[C@@]1(C)[C@@]21CO1 (stereo not given in full)	0.5	1.8	-5.0	2.1	2.2	0.1	.	.	.
O=C1NC(=S)N(C2CC2)C(=O)/C1=C/c1ccc2c(c1)CCN2CCCCl	16.7	0.6	13.0	87.5*	3.7	7.4	.	.	.	DNMT1 confirm=10.6;Beacon interf=1.7
Cc1cccc(N2C(=O)/C(=C/c3ccc(CN(CCC#N)S(C)(=O)=O)o3)C(=O)NC2=S)c1	25.1	3.1	41.8*	58.4*	25.7	3.6	73.0*	46.0*	125.3*
CCOC(C(=O)OCCC[N+](C)(CC)CC)(c1ccccc1)c1ccccc1	-5.7	-1.2	-4.9	1.6	3.1	-2.8	.	.	.
Cc1cc(C=C2C(=O)N(C)C(=S)N(C)C2=O)c(C)n1C1CCCCC1	19.4	-3.1	49.5*	25.8	-3.0	2.0	-2.1	-27.1	14.3
Cn1c(=O)c2c(nc(N/N=C/c3c(O)n(C4CCCCC4)c(=S)[nH]c3=O)n2C)n(C)c1=O	-6.2	9.2	41.8*	-5.5	-16.7	-0.2	19.3	19.9	-1.3
CCN1C(=O)/C(=C/c2ccc3c(c2)CCN3CCCCl)C(=O)NC1=S	14.6	9.3	6.3	101.6*	2.4	13.1	.	.	.	DNMT1 confirm=14.1;Beacon interf=5.7
Cc1cc(/C=C2\C(=O)NC(=O)N(Cc3ccco3)C2=O)c(C)n1-c1ccc(C(=O)O)cc1	8.8	8.0	37.9	86.3*	61.0*	9.9	.	.	.	DNMT1 confirm=7.7;Beacon interf=-1.3
Cc1ccsc1/C=C1\C(=O)NC(=S)N(C)C1=O	7.0	0.6	1.0	3.8	6.0	-0.7	.	.	.
Nc1c(Cl)cc([N+](=O)[O-])cc1Cl	-29.4	-1.2	4.2	1.4	6.0	2.0	.	.	.
O=C(Nc1ccccc1)N1Cc2ccccc2-n2nncc2C1	2.2	3.6	-0.7	5.8	4.1	-1.5	.	.	.
c1ccc(-c2ccc(CN3Cc4ccccc4-n4nncc4C3)cc2)cc1	3.5	3.1	2.2	-2.2	.	1.7	.	.	.
C[C@]12CC[C@H](OC(=O)CCC(=O)O)CC1=CCC1C2CC[C@@]2(C)C1CC[C@@H]2OC(=O)CCC(=O)O (stereo not given in full)	31.4	-3.2	-2.7	0.4	-5.0	1.0	.	.	.
Cc1ccc(/C=C2\C(=O)NC(=S)N(c3cccc(F)c3)C2=O)o1	28.4	4.4	.	72.1*	37.9	2.6	.	.	.	DNMT1 confirm=23.4;Beacon interf=2.1
O=c1[nH]c(=O)n(Cc2ccco2)c(O)c1C=NCc1cccs1	0.3	1.2	-2.1	15.2	0.8	-1.0	.	.	.
COC(=O)C1=C(c2ccc3ccccc3c2)C[C@@H]2CC[C@H]1N2C(=O)N1CCCC1	-8.9	0.5	-1.9	-1.1	0.6	-0.9	.	.	.
O=P(/C=C1\OCc2ccccc21)(Oc1ccccc1)Oc1ccccc1	0.0	.	.	.	.	-0.1	.	.	.
CC(NS(=O)(=O)OCC(Cl)(Cl)Cl)c1ccccc1 (stereo not given)	5.1	-0.9	-4.8	-1.6	-5.8	-1.7	.	.	.
SMILES	SUMO1-SIM PPI	STEP inh	Rpn11 inh	DNMT1 inh	Scp-1 inhibitor	LMPTP block	Rpn11 inh conf	MMP-2 inh	Thrombin inh	others
CCOc1ccc(N2C(=O)NC(=O)/C(=C\c3ccc(N4CCCCC4)o3)C2=O)cc1	-72.0	1.5	.	11.1	-13.8	14.0	.	.	.
C[C@]12CCC(OC(=O)CCC(=O)O)CC1=CCC1C2CC[C@]2(C)C(=O)CCC12 (stereo not given in full)	-1.2	18.2	-6.7	91.1*	9.2	-1.1	.	.	.	DNMT1 confirm=3.6;Beacon interf=3.8
CCN(CC)CCOC(=O)c1ccc(N=Cc2c(O)[nH]c(=O)[nH]c2=O)cc1	-17.1	-6.6	99.4*	4.6	-7.2	1.1	104.3*	-6.0	73.5*
COc1ccc(Cn2c(N)c(C(=O)NCc3ccco3)c3nc4ccccc4nc32)cc1OC	36.5*	3.5	46.2*	86.7*	1.1	12.9	-3.5	-37.3	-1.9	DNMT1 confirm=9.9;Beacon interf=8.5
CN(C)CCCN=Cc1c(O)n(CCc2ccc(F)cc2)c(=O)[nH]c1=O	0.6	-2.4	5.8	0.4	-7.8	-8.2	.	.	.
COC(=O)C1=C(c2ccc(S(C)(=O)=O)cc2)C[C@@H]2CC[C@H]1N2C(=O)N1CCOCC1	4.1	-0.4	-2.9	67.3*	-7.1	-0.7	.	.	.	DNMT1 confirm=1.4;Beacon interf=-0.4
O=C(N/N=C/c1c(O)n(CCC2=CCCCC2)c(=O)[nH]c1=O)c1ccccc1	0.7	1.6	13.5	-2.4	-4.8	0.0	.	.	.

Screening results: PubChem, Sanford-Burnham Center for Chemical Genomics
